In brackets after ≈: the same amount, converted by molar mass.
Assays:
Staphylococcus aureus [1] = test: Antibacterial activity against Staphylococcus aureus ATCC 25923 after 16 hrs by broth microdilution method; assay type: functional; conditions: ATCC 25923, 16 h
Enterococcus faecalis [2] = test: Antibacterial activity against Enterococcus faecalis ATCC 29212 after 16 hrs by broth microdilution method; assay type: functional; conditions: ATCC 29212, 16 h
Escherichia coli [3] = test: Antibacterial activity against Escherichia coli ATCC 29425 after 16 hrs by broth microdilution method; assay type: functional; conditions: ATCC 29425, 16 h
Staphylococcus aureus [4] = test: Antibacterial activity against methicillin-susceptible Staphylococcus aureus after 16 hrs by broth microdilution method; assay type: functional
Procedure, shortened: (§1)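 Clinical isolates, including strains resistant to common antimicrobials, tested by the standard broth dilution method. The read-out is the minimum inhibitory concentration in μg/mL. Each value is representative of three independent determinations.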

Staphylococcus aureus [5] = test: Antibacterial activity against methicillin-resistant Staphylococcus aureus after 16 hrs by broth microdilution method; assay type: functional; procedure, shortened: as §1
Streptococcus pneumoniae [6] = test: Antibacterial activity against penicillin-susceptible Streptococcus pneumoniae after 16 hrs by broth microdilution method; assay type: functional
Streptococcus pneumoniae [7] = test: Antibacterial activity against penicillin-resistant Streptococcus pneumoniae after 16 hrs by broth microdilution method; assay type: functional; procedure, shortened: as §1
Enterococcus faecalis [8] = test: Antibacterial activity against vancomycin-susceptible Enterococcus faecalis after 16 hrs by broth microdilution method; assay type: functional
Enterococcus faecalis [9] = test: Antibacterial activity against vancomycin-resistant Enterococcus faecalis after 16 hrs by broth microdilution method; assay type: functional; procedure, shortened: as §1
Enterococcus faecium [10] = test: Antibacterial activity against vancomycin-susceptible Enterococcus faecium after 16 hrs by broth microdilution method; assay type: functional; procedure, shortened: as §1
Enterococcus faecium [11] = test: Antibacterial activity against vancomycin-resistant Enterococcus faecium after 16 hrs by broth microdilution method; assay type: functional; procedure, shortened: as §1
Escherichia coli [12] = test: Antibacterial activity against Escherichia coli clinical isolate after 16 hrs by 2-fold microdilution method; assay type: functional
HEK293 = test: Cytotoxicity against human HEK293 cells after 48 hrs by MTT assay; assay type: cell-based; conditions: HEK293, 48 h
Procedure, shortened: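 Standard MTT assay in Human Embryonic Kidney 293 cells, with 64 μg/mL as the top concentration tested. IC50 came from three independent experiments.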

Albumin = Albumin (Bos taurus, UniProt P02769); test: Binding affinity to bovine serum albumin BY HPLC analysis; assay type: ADME; conditions: cattle, isolated protein
Procedure, shortened: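 Compound was incubated with BSA standard solution and the bound fraction separated by centrifugal ultrafiltration. Free compound was quantified by HPLC. Binding degree = (Cb–Ca)/Cb, where Cb and Ca are the compound concentrations before and after interaction with BSA.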

[13] = Cytotoxicity against human HEK293 cells at 64 ug/ml after 48 hrs by MTT assay; assay type: cell-based; conditions: read-out: INH
Procedure, shortened: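 HEK293 cells were exposed to compound at 64 μg/mL and assessed by standard MTT. Inhibitory rate was recorded across three independent experiments.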

Chain of Albumin (P02769 whole entry): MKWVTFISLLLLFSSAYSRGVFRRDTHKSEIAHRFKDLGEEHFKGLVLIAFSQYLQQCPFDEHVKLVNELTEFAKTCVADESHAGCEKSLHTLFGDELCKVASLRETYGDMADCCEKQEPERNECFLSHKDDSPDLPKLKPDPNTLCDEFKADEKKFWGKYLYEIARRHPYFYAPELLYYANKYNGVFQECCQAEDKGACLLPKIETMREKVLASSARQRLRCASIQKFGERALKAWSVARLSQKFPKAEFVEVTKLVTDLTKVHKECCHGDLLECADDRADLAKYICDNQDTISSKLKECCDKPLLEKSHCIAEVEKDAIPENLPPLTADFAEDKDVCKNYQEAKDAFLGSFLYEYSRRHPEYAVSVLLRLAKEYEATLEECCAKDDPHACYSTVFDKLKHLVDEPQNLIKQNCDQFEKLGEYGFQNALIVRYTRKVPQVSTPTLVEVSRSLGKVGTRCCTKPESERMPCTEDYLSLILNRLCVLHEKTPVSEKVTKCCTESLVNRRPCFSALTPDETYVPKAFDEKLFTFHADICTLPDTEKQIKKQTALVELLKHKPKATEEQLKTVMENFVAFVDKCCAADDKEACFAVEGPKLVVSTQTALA

Row | Structure (SMILES) | MIC (Staphylococcus aureus [1]) [µg/mL] | MIC (Enterococcus faecalis [2]) [µg/mL] | MIC (Escherichia coli [3]) [µg/mL] | further results
1 | Fc1cc2nc(NCCCNCc3ccc(Cl)c(Cl)c3)sc2cc1F | 0.5 (≈ 1.24 µM) | 1 (≈ 2.49 µM) | 32 (≈ 79.5 µM) | MIC (Staphylococcus aureus [4]): 0.5 µg/mL (≈ 1.24 µM); MIC (Staphylococcus aureus [5]): 1 µg/mL (≈ 2.49 µM); MIC (Streptococcus pneumoniae [6]): 4 µg/mL (≈ 9.94 µM); MIC (Streptococcus pneumoniae [7]): 4 µg/mL (≈ 9.94 µM); MIC (Enterococcus faecalis [8]): 1 µg/mL (≈ 2.49 µM); MIC (Enterococcus faecalis [9]): 1 µg/mL (≈ 2.49 µM); MIC (Enterococcus faecium [10]): 2 µg/mL (≈ 4.97 µM); MIC (Enterococcus faecium [11]): 2 µg/mL (≈ 4.97 µM); MIC (Escherichia coli [12]): > 64 µg/mL; IC50 (HEK293): > 64 µg/mL; Activity (Albumin): 1.4%; cytotoxicity at 48 h, 64 ug/ml [13]: 15%
2 | Clc1ccc2sc(NCCCNCc3ccc(Cl)c(Cl)c3)nc2c1 | 2 (≈ 4.99 µM) | 2 (≈ 4.99 µM) | 32 (≈ 79.8 µM) | –
3 | Fc1ccc2nc(NCCCNCc3ccc(Cl)c(Cl)c3)sc2c1 | 1 (≈ 2.6 µM) | 2 (≈ 5.2 µM) | 32 (≈ 83.3 µM) | –
4 | Clc1ccc(CNCCCNc2nc3ccccc3s2)c(Cl)c1 | 8 (≈ 21.8 µM) | 8 (≈ 21.8 µM) | > 64 | –
5 | Clc1ccc2nc(NCCCNCc3ccc(Cl)c(Cl)c3)oc2c1 | 2 (≈ 5.2 µM) | 4 (≈ 10.4 µM) | 32 (≈ 83.2 µM) | –
6 | COc1ccc(CNCCNc2nc3ccccc3s2)cc1 | 32 (≈ 102 µM) | 32 (≈ 102 µM) | > 64 | –
7 | Clc1ccc2oc(NCCCNCc3ccc(Cl)c(Cl)c3)nc2c1 | 2 (≈ 5.2 µM) | 4 (≈ 10.4 µM) | 32 (≈ 83.2 µM) | –
8 | Clc1ccc(CNCCNc2nc3ccccc3o2)c(Cl)c1 | 8 (≈ 23.8 µM) | 8 (≈ 23.8 µM) | > 64 | –
9 | c1ccc(CNCCNc2nc3ccccc3s2)cc1 | > 64 | > 64 | > 64 | –
10 | Clc1ccc2nc(NCCCNCc3ccc(Cl)c(Cl)c3)sc2c1 | 4 (≈ 9.98 µM) | 2 (≈ 4.99 µM) | 32 (≈ 79.8 µM) | –
11 | Clc1ccc(CNCCCNc2nc3ccccc3o2)c(Cl)c1 | 8 (≈ 22.8 µM) | 4 (≈ 11.4 µM) | > 64 | –
12 | Oc1ccc(CNCCCNc2nc3ccccc3s2)cc1 | 16 (≈ 51 µM) | 32 (≈ 102 µM) | > 64 | –
13 | Clc1ccc(CNCCNc2nc3ccccc3o2)cc1 | 8 (≈ 26.5 µM) | 32 (≈ 106 µM) | > 64 | –
14 | Clc1ccc(CNCCCNc2nc3ccccc3s2)cc1Cl | 4 (≈ 10.9 µM) | 16 (≈ 43.7 µM) | 32 (≈ 87.4 µM) | –
15 | COc1ccc2nc(NCCCNCc3ccc(Cl)c(Cl)c3)oc2c1 | 8 (≈ 21 µM) | 16 (≈ 42.1 µM) | 32 (≈ 84.1 µM) | –
16 | COc1ccc(CNCCCNc2nc3ccccc3s2)cc1 | 64 (≈ 195 µM) | 64 (≈ 195 µM) | > 64 | –
17 | Fc1ccc2nc(NCCCNCc3ccc(Cl)c(Cl)c3)oc2c1 | 1 (≈ 2.72 µM) | 4 (≈ 10.9 µM) | 32 (≈ 86.9 µM) | –
18 | Oc1ccc(CNCCCNc2nc3ccccc3o2)cc1 | 32 (≈ 108 µM) | 32 (≈ 108 µM) | > 64 | –
19 | c1ccc(CNCCCNc2nc3ccccc3s2)cc1 | > 64 | > 64 | > 64 | –
20 | Clc1ccc(CNCCCNc2nc3ccccc3o2)cc1 | 16 (≈ 50.7 µM) | 16 (≈ 50.7 µM) | > 64 | –
21 | Clc1ccc(CNCCNc2nc3ccccc3o2)cc1Cl | 16 (≈ 47.6 µM) | 8 (≈ 23.8 µM) | > 64 | –
22 | CO/N=C(\C(=O)N[C@@H]1C(=O)N2C(C(=O)O)=C(COC(C)=O)CS[C@H]12)c1csc(N)n1 [CEFOTAXIME] | – | – | – | MIC (Staphylococcus aureus [4]): 1 µg/mL (≈ 2.2 µM); MIC (Staphylococcus aureus [5]): > 64 µg/mL; MIC (Streptococcus pneumoniae [6]): 1 µg/mL (≈ 2.2 µM); MIC (Streptococcus pneumoniae [7]): 64 µg/mL (≈ 141 µM); MIC (Enterococcus faecalis [8]): 1 µg/mL (≈ 2.2 µM); MIC (Enterococcus faecalis [9]): > 64 µg/mL; MIC (Enterococcus faecium [10]): 1 µg/mL (≈ 2.2 µM); MIC (Enterococcus faecium [11]): > 64 µg/mL; MIC (Escherichia coli [12]): 0.25 µg/mL (≈ 0.549 µM)

Row | Structure (SMILES) | MIC (Staphylococcus aureus [1]) [µg/mL] | MIC (Enterococcus faecalis [2]) [µg/mL] | MIC (Escherichia coli [3]) [µg/mL] | further results
23 | Clc1ccc(CNCCCNc2nc3ccccc3o2)cc1Cl | 16 (≈ 45.7 µM) | 2 (≈ 5.71 µM) | 32 (≈ 91.4 µM) | –
24 | CC1(C)S[C@@H]2[C@H](NC(=O)[C@H](N)c3ccccc3)C(=O)N2[C@H]1C(=O)O [AMPICILLIN] | – | – | – | MIC (Staphylococcus aureus [4]): 0.0625 µg/mL (≈ 0.179 µM); MIC (Staphylococcus aureus [5]): > 64 µg/mL; MIC (Streptococcus pneumoniae [6]): 0.125 µg/mL (≈ 0.358 µM); MIC (Streptococcus pneumoniae [7]): > 64 µg/mL; MIC (Enterococcus faecalis [8]): 0.125 µg/mL (≈ 0.358 µM); MIC (Enterococcus faecalis [9]): > 64 µg/mL; MIC (Enterococcus faecium [10]): 0.25 µg/mL (≈ 0.715 µM); MIC (Enterococcus faecium [11]): > 64 µg/mL; MIC (Escherichia coli [12]): 0.25 µg/mL (≈ 0.715 µM)
25 | COc1ccc(CNCCCNc2nc3ccccc3o2)cc1 | 32 (≈ 103 µM) | 32 (≈ 103 µM) | > 64 | –
26 | Brc1cccc(CNCCCNc2nc3ccccc3s2)c1 | 16 (≈ 42.5 µM) | 8 (≈ 21.3 µM) | 32 (≈ 85 µM) | –
27 | c1ccc(CNCCNc2nc3ccccc3o2)cc1 | > 64 | > 64 | > 64 | –
28 | Clc1ccc(CNCCNc2nc3ccccc3s2)c(Cl)c1 | 2 (≈ 5.68 µM) | 8 (≈ 22.7 µM) | 32 (≈ 90.8 µM) | –
29 | Clc1ccc(CNCCCNc2nc3ccccc3s2)cc1 | 16 (≈ 48.2 µM) | 8 (≈ 24.1 µM) | > 64 | –
30 | Fc1cc2nc(NCCCNCc3ccc(Cl)c(Cl)c3)oc2cc1F | 1 (≈ 2.59 µM) | 2 (≈ 5.18 µM) | 32 (≈ 82.9 µM) | –
31 | Cl.O=c1cc(NCCCNCc2ccc(Cl)c(Cl)c2)[nH]c2ccccc12 | 4 | 0.5 | > 64 | MIC (Staphylococcus aureus [4]): 2 µg/mL; MIC (Staphylococcus aureus [5]): 2 µg/mL; MIC (Streptococcus pneumoniae [6]): 4 µg/mL; MIC (Streptococcus pneumoniae [7]): 8 µg/mL; MIC (Enterococcus faecalis [8]): 1 µg/mL; MIC (Enterococcus faecalis [9]): 2 µg/mL; MIC (Enterococcus faecium [10]): 1 µg/mL; MIC (Enterococcus faecium [11]): 1 µg/mL; MIC (Escherichia coli [12]): > 64 µg/mL; IC50 (HEK293): > 64 µg/mL; cytotoxicity at 48 h, 64 ug/ml [13]: 15%
32 | Oc1ccc(CNCCNc2nc3ccccc3s2)cc1 | 16 (≈ 53.4 µM) | 32 (≈ 107 µM) | > 64 | –
33 | Clc1ccc(CNCCNc2nc3ccccc3s2)cc1Cl | 32 (≈ 90.8 µM) | 64 (≈ 182 µM) | > 64 | –
34 | c1ccc(CNCCCNc2nc3ccccc3o2)cc1 | > 64 | > 64 | > 64 | –
35 | Fc1ccc2sc(NCCCNCc3ccc(Cl)c(Cl)c3)nc2c1 | 1 (≈ 2.6 µM) | 2 (≈ 5.2 µM) | 32 (≈ 83.3 µM) | –
36 | Fc1ccc2oc(NCCCNCc3ccc(Cl)c(Cl)c3)nc2c1 | 1 (≈ 2.72 µM) | 4 (≈ 10.9 µM) | 32 (≈ 86.9 µM) | –
37 | Oc1ccc(CNCCNc2nc3ccccc3o2)cc1 | 32 (≈ 113 µM) | 32 (≈ 113 µM) | > 64 | –
38 | Brc1cccc(CNCCCNc2nc3ccccc3o2)c1 | 16 (≈ 44.4 µM) | 8 (≈ 22.2 µM) | 32 (≈ 88.8 µM) | –
39 | Brc1cccc(CNCCNc2nc3ccccc3s2)c1 | 8 (≈ 22.1 µM) | 64 (≈ 177 µM) | 64 (≈ 177 µM) | –
40 | COc1ccc(CNCCNc2nc3ccccc3o2)cc1 | 64 (≈ 215 µM) | 64 (≈ 215 µM) | > 64 | –
41 | Brc1cccc(CNCCNc2nc3ccccc3o2)c1 | 8 (≈ 23.1 µM) | 64 (≈ 185 µM) | > 64 | –
42 | Clc1ccc(CNCCNc2nc3ccccc3s2)cc1 | 8 (≈ 25.2 µM) | 32 (≈ 101 µM) | > 64 | –
43 | COc1ccc2nc(NCCCNCc3ccc(Cl)c(Cl)c3)sc2c1 | 4 (≈ 10.1 µM) | 4 (≈ 10.1 µM) | > 64 | –

Reference: ChEMBL document CHEMBL2016577, “Preparation, antibacterial evaluation and preliminary structure-activity relationship (SAR) study of benzothiazol- and benzoxazol-2-amine derivatives” (Bioorg Med Chem Lett, 2012)
